# Data: ChEMBL document CHEMBL3861986, “Synthesis and Enantiomeric Separation of a Novel Spiroketal Derivative: A Potent Human Telomerase Inhibitor with High in Vitro Anticancer Activity” (J Med Chem, 2016)
# The source made the active and inactive calls. The calls are words filed in the database; no cut-off is given here.
# Key:
# [1] = Growth inhibition of human M14 cells at 250 nM after 24 hrs by cell titer 96 cell proliferation assay; format: functional; settings: M14, 24 h, read-out: GI
# Method in brief: (§1)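 M14 cells seeded at 8×10^4 cells/mL in 96-well plates and left to adhere overnight. They were treated with 62.5, 125 or 250 nM compound or with DMSO control for up to 72 h. Dye was added for 4 h, followed by solubilization/stop solution, and absorbance was read at 570 nm, zeroed on medium-only wells. Inhibition is given as % versus control. Triplicates in three experiments.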
# [2] = Growth inhibition of human M14 cells at 250 nM after 48 hrs by cell titer 96 cell proliferation assay; format: functional; settings: M14, 48 h, read-out: GI; method in brief: as §1
# [3] = Growth inhibition of human M14 cells at 250 nM after 72 hrs by cell titer 96 cell proliferation assay; format: functional; settings: M14, 72 h, read-out: GI; method in brief: as §1
# [4] = biological target: T1, Telomerase reverse transcriptase (Homo sapiens, UniProt O14746); experiment: Inhibition of telomerase activity in human MCF7 cells using biotin-labeled TeloTAGGG as primer preincubated for 48 hrs followed by primer addition measured after 30 mins by PCR-ELISA; format: cell-based
# T1 sequence (O14746 whole entry): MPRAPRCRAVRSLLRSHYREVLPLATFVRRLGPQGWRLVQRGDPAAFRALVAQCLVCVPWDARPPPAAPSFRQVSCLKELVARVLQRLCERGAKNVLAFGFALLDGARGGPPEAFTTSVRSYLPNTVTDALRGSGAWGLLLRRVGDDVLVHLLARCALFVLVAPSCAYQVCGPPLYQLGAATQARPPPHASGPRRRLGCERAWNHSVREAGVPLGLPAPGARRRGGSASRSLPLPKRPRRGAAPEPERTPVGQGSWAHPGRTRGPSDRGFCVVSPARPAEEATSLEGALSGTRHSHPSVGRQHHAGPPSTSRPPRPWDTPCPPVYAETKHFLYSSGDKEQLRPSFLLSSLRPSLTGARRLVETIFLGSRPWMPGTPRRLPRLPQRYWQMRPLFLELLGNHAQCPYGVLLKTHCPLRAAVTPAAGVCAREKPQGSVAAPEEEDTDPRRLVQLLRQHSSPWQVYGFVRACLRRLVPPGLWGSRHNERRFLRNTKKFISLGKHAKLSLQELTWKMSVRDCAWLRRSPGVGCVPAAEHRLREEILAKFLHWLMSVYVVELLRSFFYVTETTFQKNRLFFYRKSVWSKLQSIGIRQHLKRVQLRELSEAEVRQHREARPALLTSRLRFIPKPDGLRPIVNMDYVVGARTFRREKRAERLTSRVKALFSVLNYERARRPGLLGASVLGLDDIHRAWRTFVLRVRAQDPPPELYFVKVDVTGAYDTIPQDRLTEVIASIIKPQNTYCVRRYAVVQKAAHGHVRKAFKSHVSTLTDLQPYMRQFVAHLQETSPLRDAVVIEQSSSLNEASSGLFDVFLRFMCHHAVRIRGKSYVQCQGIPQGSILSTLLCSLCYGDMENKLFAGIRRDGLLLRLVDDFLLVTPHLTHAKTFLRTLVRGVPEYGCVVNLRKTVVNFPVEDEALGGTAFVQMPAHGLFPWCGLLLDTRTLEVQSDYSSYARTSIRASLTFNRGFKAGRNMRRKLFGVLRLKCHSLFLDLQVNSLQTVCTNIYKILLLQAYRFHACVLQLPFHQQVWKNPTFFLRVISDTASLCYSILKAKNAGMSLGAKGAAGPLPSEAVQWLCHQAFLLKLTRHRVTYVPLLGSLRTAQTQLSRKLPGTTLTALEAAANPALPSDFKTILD
# Method in brief: (§2)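 Cells treated 48 h with 31.2–250 nM, then washed, lysed, and the supernatants stored at −80°C. Extracts were incubated 30 min with biotin-labeled primer for telomeric repeat extension. Products plus internal standard were PCR-amplified, hybridized to digoxigenin probes, captured on streptavidin plates, detected with peroxidase antibody, and read at 450 nm. Heat-inactivated extract (95°C, 10 min) served as negative control. Inhibition is % of untreated means; triplicate.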
# [5] = Growth inhibition of human HT-29 cells at 250 nM after 24 hrs by trypan blue dye exclusion assay; format: functional; settings: HT-29, 24 h, read-out: GI
# Method in brief: (§3)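 Cells seeded at 5×10^4 cells/mL and left to adhere overnight. They were then exposed to 7.8–250 nM compound or to DMSO vehicle, 3 wells per treatment, at 37°C in 5% CO2 for 24, 48 or 72 h. Trypsinized cells were counted by hemocytometer, and viability was scored by trypan blue exclusion. Read-out is viable cell number, mean ± SE of triplicate wells, from a representative experiment of at least three.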
# [6] = biological target: T1, Telomerase reverse transcriptase; experiment: Inhibition of telomerase activity in human H125 cells using biotin-labeled TeloTAGGG as primer at 31.2 nM preincubated for 48 hrs followed by primer addition measured after 30 mins by PCR-ELISA; format: cell-based; method in brief: as §2
# [7] = biological target: T1, Telomerase reverse transcriptase; experiment: Inhibition of telomerase activity in human MCF7 cells using biotin-labeled TeloTAGGG as primer at 62.5 nM preincubated for 48 hrs followed by primer addition measured after 30 mins by PCR-ELISA; format: cell-based; method in brief: as §2
# [8] = biological target: T1, Telomerase reverse transcriptase; experiment: Inhibition of telomerase activity in human M14 cells using biotin-labeled TeloTAGGG as primer at 31.2 nM preincubated for 48 hrs followed by primer addition measured after 30 mins by PCR-ELISA; format: cell-based; method in brief: as §2
# [9] = biological target: T1, Telomerase reverse transcriptase; experiment: Inhibition of telomerase activity in human HT-29 cells using biotin-labeled TeloTAGGG as primer at 125 nM preincubated for 48 hrs followed by primer addition measured after 30 mins by PCR-ELISA; format: cell-based; method in brief: as §2
# [10] = Growth inhibition of human SH-SY5Y cells at 250 nM after 24 hrs by trypan blue dye exclusion assay; format: functional; settings: read-out: GI; method in brief: as §3
# [11] = biological target: T1, Telomerase reverse transcriptase; experiment: Inhibition of telomerase activity in human HT-29 cells using biotin-labeled TeloTAGGG as primer at 250 nM preincubated for 48 hrs followed by primer addition measured after 30 mins by PCR-ELISA; format: cell-based; method in brief: as §2
# [12] = biological target: T1, Telomerase reverse transcriptase; experiment: Inhibition of telomerase activity in human M14 cells using biotin-labeled TeloTAGGG as primer at 62.5 nM preincubated for 48 hrs followed by primer addition measured after 30 mins by PCR-ELISA; format: cell-based; method in brief: as §2
# [13] = Growth inhibition of human MCF7 cells at 250 nM after 24 hrs by trypan blue dye exclusion assay; format: functional; settings: MCF7, 24 h, read-out: GI; method in brief: as §3
# [14] = biological target: T1, Telomerase reverse transcriptase; experiment: Inhibition of telomerase activity in human HT-29 cells using biotin-labeled TeloTAGGG as primer preincubated for 48 hrs followed by primer addition measured after 30 mins by PCR-ELISA; format: cell-based; method in brief: as §2
# [15] = biological target: T1, Telomerase reverse transcriptase; experiment: Inhibition of telomerase activity in human M14 cells using biotin-labeled TeloTAGGG as primer preincubated for 48 hrs followed by primer addition measured after 30 mins by PCR-ELISA; format: cell-based; method in brief: as §2
# SH-SY5Y [16] = experiment: Induction of apoptosis in human SH-SY5Y cells assessed as increase in caspase 3/7 activation at 31.2 nM after 24 hrs by caspase-glo 3/7 luminescence assay relative to control; format: functional
# Method in brief: (§4)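 SH-SY5Y cells seeded at 5×10^4 cells/mL and left to adhere overnight, then exposed to 7.8–31.2 nM for 24 h. Caspase-Glo 3/7 reagent, in a volume equal to the medium, was added for 1 h at 37°C. Luminescence from the cleaved aminoluciferin substrate was read and expressed relative to untreated control set at 1.0. DMSO-treated cells served as negative control. Triplicate wells.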
# [17] = biological target: T1, Telomerase reverse transcriptase; experiment: Inhibition of telomerase activity in human HT-29 cells using biotin-labeled TeloTAGGG as primer at 31.2 nM preincubated for 48 hrs followed by primer addition measured after 30 mins by PCR-ELISA; format: cell-based; method in brief: as §2
# [18] = Growth inhibition of human HL60 cells at 250 nM after 24 hrs by trypan blue dye exclusion assay; format: functional; settings: HL-60, 24 h, read-out: GI; method in brief: as §3
# [19] = biological target: T1, Telomerase reverse transcriptase; experiment: Inhibition of telomerase activity in human MCF7 cells using biotin-labeled TeloTAGGG as primer at 250 nM preincubated for 48 hrs followed by primer addition measured after 30 mins by PCR-ELISA; format: cell-based; method in brief: as §2
# [20] = biological target: T1, Telomerase reverse transcriptase; experiment: Inhibition of telomerase activity in human H125 cells using biotin-labeled TeloTAGGG as primer preincubated for 48 hrs followed by primer addition measured after 30 mins by PCR-ELISA; format: cell-based; method in brief: as §2
# [21] = biological target: T1, Telomerase reverse transcriptase; experiment: Inhibition of telomerase activity in human M14 cells using biotin-labeled TeloTAGGG as primer at 125 nM preincubated for 48 hrs followed by primer addition measured after 30 mins by PCR-ELISA; format: cell-based; method in brief: as §2
# [22] = biological target: T1, Telomerase reverse transcriptase; experiment: Inhibition of telomerase activity in human H125 cells using biotin-labeled TeloTAGGG as primer at 250 nM preincubated for 48 hrs followed by primer addition measured after 30 mins by PCR-ELISA; format: cell-based; method in brief: as §2
# [23] = biological target: T1, Telomerase reverse transcriptase; experiment: Inhibition of telomerase activity in human M14 cells using biotin-labeled TeloTAGGG as primer at 250 nM preincubated for 48 hrs followed by primer addition measured after 30 mins by PCR-ELISA; format: cell-based; method in brief: as §2
# [24] = biological target: T1, Telomerase reverse transcriptase; experiment: Inhibition of telomerase activity in human MCF7 cells using biotin-labeled TeloTAGGG as primer at 31.2 nM preincubated for 48 hrs followed by primer addition measured after 30 mins by PCR-ELISA; format: cell-based; method in brief: as §2
# [25] = biological target: T1, Telomerase reverse transcriptase; experiment: Inhibition of telomerase activity in human H125 cells using biotin-labeled TeloTAGGG as primer at 125 nM preincubated for 48 hrs followed by primer addition measured after 30 mins by PCR-ELISA; format: cell-based; method in brief: as §2
# [26] = Growth inhibition of human H125 cells at 250 nM after 24 hrs by trypan blue dye exclusion assay; format: functional; settings: NCI-H125, 24 h, read-out: GI; method in brief: as §3
# [27] = biological target: T1, Telomerase reverse transcriptase; experiment: Inhibition of telomerase activity in human MCF7 cells using biotin-labeled TeloTAGGG as primer at 125 nM preincubated for 48 hrs followed by primer addition measured after 30 mins by PCR-ELISA; format: cell-based; method in brief: as §2
# SH-SY5Y [28] = experiment: Induction of apoptosis in human SH-SY5Y cells assessed as increase in caspase 3/7 activation at 7.8 to 15.6 nM after 24 hrs by caspase-glo 3/7 luminescence assay; format: functional, cell-based; method in brief: as §4
# [29] = biological target: T1, Telomerase reverse transcriptase; experiment: Inhibition of telomerase activity in human H125 cells using biotin-labeled TeloTAGGG as primer at 62.5 nM preincubated for 48 hrs followed by primer addition measured after 30 mins by PCR-ELISA; format: cell-based; method in brief: as §2
# [30] = biological target: T1, Telomerase reverse transcriptase; experiment: Inhibition of telomerase activity in human HT-29 cells using biotin-labeled TeloTAGGG as primer at 62.5 nM preincubated for 48 hrs followed by primer addition measured after 30 mins by PCR-ELISA; format: cell-based; method in brief: as §2
# [31] = Growth inhibition of human M14 cells at 250 nM after 24 hrs by trypan blue dye exclusion assay; format: functional; settings: M14, 24 h, read-out: GI; method in brief: as §3
smiles,measurement,setting,value
C[C@@H]1CCC[C@@]2(O[C@H](O)C=CC2=O)O1,inhibition of growth at 0.25 µM,[1],36.7%
same,inhibition of growth at 0.25 µM,[2],58.1%
same,inhibition of growth at 0.25 µM,[3],63.7%
CC1CCCC2(OC(O)C=CC2=O)O1 (mixture of isomers),IC50,[4],0.0126 to 0.0852 µM
same,inhibition,[4],Dose-dependent effect
same,inhibition of growth at 0.25 µM,[5],> 90%
same,inhibition,[6],13.6%
same,inhibition,[7],37.5%
same,inhibition,[8],62%
same,inhibition,[9],69%
same,inhibition of growth at 0.25 µM,[1],36.8%
same,inhibition of growth at 0.25 µM,[10],> 90%
same,inhibition of growth at 0.25 µM,[2],56.1%
same,inhibition,[11],73.4%
same,inhibition,[12],63%
same,inhibition of growth at 0.25 µM,[13],> 90%
same,IC50,[14],0.0126 to 0.0852 µM
same,inhibition,[14],Dose-dependent effect
same,IC50,[15],0.0126 to 0.0852 µM
same,inhibition,[15],Dose-dependent effect
same,fold change (FC),SH-SY5Y [16],8.2
same,inhibition,[17],24%
same,inhibition of growth at 0.25 µM,[18],> 90%
same,inhibition,[19],78.6%
same,IC50,[20],0.0126 to 0.0852 µM
same,inhibition,[20],Dose-dependent effect
same,inhibition,[21],74%
same,inhibition,[22],75.7%
same,inhibition,[23],82.6%
same,inhibition,[24],0%
same,inhibition,[25],67.6%
same,inhibition of growth at 0.25 µM,[26],> 90%
same,inhibition,[27],67.9%
same,Activity,SH-SY5Y [28],Active
same,inhibition,[29],48.7%
same,inhibition,[30],53.5%
same,inhibition of growth at 0.25 µM,[3],61.4%
same,inhibition of growth at 0.25 µM,[31],> 90%
C[C@H]1CCC[C@]2(O[C@@H](O)C=CC2=O)O1,inhibition of growth at 0.25 µM,[1],40.4%
same,inhibition of growth at 0.25 µM,[2],64.4%
same,inhibition of growth at 0.25 µM,[3],66.6%
